Published values pooled from the literature.
Each line is one published result; the experiments were not run side by side.

Compound | target or system | assay | test system | conditions | endpoint | result
[H]/N=C(/N)N[C@H]1[C@H](O)[C@@H](O)[C@H](O[C@@H]2O[C@@H](C)[C@](O)(C=O)[C@H]2O[C@@H]2O[C@@H](CO)[C@H](O)[C@@H](O)[C@@H]2NC)[C@@H](N/C(N)=N\[H])[C@@H]1O | Mycobacterium avium | microbial growth | ATCC25291 | – | MIC | 12.5 µg/mL
Cc1cccc2[nH]cc(CNCC3(N4CCCC4)COC3)c12 | GBM6 | cell growth or viability | – | 30 µM, 48 h | viability | 77.5%
Oc1cccc(C2CCCN(CCc3c[nH]c4ccccc34)C2)c1 (centres unmarked) | HEK293 | cell growth or viability | – | – | IC50 | > 10 µM
O=c1c2ccccc2[se]n1-c1ccccc1 | HEK293 | cell growth or viability, MTT | – | 125 µM, 72 h | inhibition | 43%
CO[C@H]1/C=C/O[C@@]2(C)Oc3c(C)c(O)c4c(O)c(c(/C=N/N5CCN(C)CC5)c(O)c4c3C2=O)NC(=O)/C(C)=C\C=C\[C@H](C)[C@H](O)[C@@H](C)[C@@H](O)[C@@H](C)[C@H](OC(C)=O)[C@@H]1C | Mycolicibacterium phlei | microbial growth | – | – | MIC | 0.03 µg/mL
Cc1ccc(-c2nc3ccc(C)cn3c2CC(=O)N(C)C)cc1 | Mycobacterium avium | microbial growth | – | 6 days | MIC | > 50 µM
Cc1cccc2c(CNCC3(N4CCCC4)COC3)c[nH]c12 | T98G | cell growth or viability | – | 30 µM, 48 h | viability | 34.1%
C#C[C@]1(O)CC[C@H]2[C@@H]3CCc4cc(O)ccc4[C@H]3CC[C@@]21C | Vesicular stomatitis virus | viral entry, inhibitor | Vero C1008 | pseudovirus | IC50 | 25 to 70 µM
O=C(NC1CCC(CN2CCC(c3c[nH]c4ccccc34)CC2)CC1)c1[nH]c(=O)[nH]c(=O)c1F (centres unmarked) | HEK293 | cell growth or viability | – | – | IC50 | > 10 µM
NNC(=O)c1ccncc1 | Mycolicibacterium phlei | microbial growth | – | – | MIC | > 8 µg/mL
O=C(NC1CCC(CN2CCC(c3c[nH]c4ccccc34)CC2)CC1)c1cn(Cc2ccccc2)c2ccccc12 (centres unmarked) | HEK293 | cell growth or viability | – | – | IC50 | > 10 µM
N.N.[Cl][Pt][Cl] | SK-MEL-28 | cell growth or viability, resazurin | – | dark | EC50 | 3.38 µM
CNCCN(C)C(=O)Oc1c(Br)c(C)nc(C)c1-c1ccc(Oc2ccc(OC(F)(F)F)cc2)cc1 | HEK293 | cell growth or viability | – | – | IC50 | > 10 µM
COc1cc(C)[nH]c(=O)c1CNC(=O)c1c(C)n([C@H](C)C2CCN(CC(F)(F)F)CC2)c2ccccc12 | KARPAS-422 | cell growth or viability | – | 8 days | GI50 | 0.39 µM
